Assay results from ChEMBL document CHEMBL4396897, “Potent 5-Cyano-6-phenyl-pyrimidin-Based Derivatives Targeting DCN1-UBE2M Interaction” (J Med Chem, 2019).
Activity calls are given as the source filed them. The rule behind the calls is not given here.

Experiments:
KYSE-70 cell line = assay: Antiproliferative activity against human KYSE-70 after 72 hrs by MTT assay; assay type: functional, cell-based; conditions: KYSE-70, 72 h
In short: (§1)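 MTT viability assay: cells seeded at 2~5×10^3 per well, exposed to serial dilutions of compound for 72h, then MTT (5 mg/mL in PBS) added for 4h at 37°C. Formazan dissolved in DMSO and read at 490nm. IC50 reported as mean ± SD of three independent experiments.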

[1] = Aqueous solubility of compound in pH 7.4 PBS sonicated for 30 mins followed by 24 hrs incubation under shaking condition by UV-Vis spectroscopy; assay type: physicochemical; conditions: buffer, pH 7.4, 24 h
In short: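 Compound powder added to phosphate buffer (PBS, pH 7.4) until a suspension formed. Sonicated 30 min in a water bath, then shaken 24 h at room temperature to reach equilibrium. Centrifuged, supernatant filtered through a 0.45µm membrane, and filtrate measured by UV spectroscopy against a PBS control.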

A549 [2] = assay: Induction of apoptosis in human A549 cells assessed as late apoptotic cells at 2.5 uM after 48 hrs by Annexin V-FITC/propidium iodide staining based flow cytometry (reference value: 2.61%); assay type: functional
NCI-H1975 [3] = assay: Induction of apoptosis in human NCI-NCI-H1975 cells assessed as early apoptotic cells at 2.5 uM after 48 hrs by Annexin V-FITC/propidium iodide staining based flow cytometry (reference value: 2.47%); assay type: functional
NCI-H1975 [4] = assay: Induction of apoptosis in human NCI-NCI-H1975 cells assessed as necrotic cells at 5 uM after 48 hrs by Annexin V-FITC/propidium iodide staining based flow cytometry (reference value: 0.94%); assay type: functional
PC-9 [5] = assay: Effect on NRF2 accumulation in human PC9 cells transfected with DCN1 siRNA3 by densitometric method; assay type: functional, cell-based
In short: (§2)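 H1975 or PC9 cells seeded in 6-well plates for 16-24h, transfected with DCN1 siRNA#3 by lipofection, with or without compound, and collected three days later. Western blot for Cullin3, DCN1, NRF2, HO-1 and NQO1, with densitometry normalized to GAPDH. Three individual experiments, means ± SD.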

TE-1 = assay: Antiproliferative activity against human TE1 after 72 hrs by MTT assay; assay type: functional, cell-based; in short: as §1
PC-9 [6] = assay: Induction of apoptosis in human PC9 cells assessed as early apoptotic cells at 2.5 uM after 48 hrs by Annexin V-FITC/propidium iodide staining based flow cytometry (reference value: 1.36%); assay type: functional
In short: (§3)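 PC9 cells seeded in 6-well plates (1~2×10^6 cells/mL), incubated overnight, then exposed to 0, 2.5, 5 or 10µM compound for 48h. Harvested cells stained with Annexin-V-FITC/PI for 30 min and analysed by flow cytometry. Three individual experiments; means ± SD.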

PC-9 [7] = assay: Induction of apoptosis in human PC9 cells after 48 hrs by Annexin V-FITC/propidium iodide staining based flow cytometry; assay type: functional, cell-based; in short: as §3
DCN1-like protein 1 [8] = target: T1, DCN1-like protein 1 (Homo sapiens, UniProt Q96GG9)
Target sequence in this assay (Q96GG9 whole entry, looked up): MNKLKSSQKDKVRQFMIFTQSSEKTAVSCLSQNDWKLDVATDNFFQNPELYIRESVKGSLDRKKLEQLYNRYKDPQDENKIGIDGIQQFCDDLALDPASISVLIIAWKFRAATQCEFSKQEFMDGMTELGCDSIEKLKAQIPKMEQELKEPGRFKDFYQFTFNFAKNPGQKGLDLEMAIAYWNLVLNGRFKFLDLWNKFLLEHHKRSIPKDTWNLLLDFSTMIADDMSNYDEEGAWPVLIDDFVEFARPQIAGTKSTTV

PC-9 [9] = assay: Induction of apoptosis in human PC9 cells assessed as late apoptotic cells at 10 uM after 48 hrs by Annexin V-FITC/propidium iodide staining based flow cytometry (reference value: 1.57%); assay type: functional
NCI-H1975 [10] = assay: Induction of apoptosis in human NCI-NCI-H1975 cells assessed as viable cells at 2.5 uM after 48 hrs by Annexin V-FITC/propidium iodide staining based flow cytometry (reference value: 96.1%); assay type: functional; conditions: NCI-H1975, 48 h, read-out: Activity
A549 [11] = assay: Induction of apoptosis in human A549 cells assessed as late apoptotic cells at 5 uM after 48 hrs by Annexin V-FITC/propidium iodide staining based flow cytometry (reference value: 2.61%); assay type: functional
NCI-H1975 [12] = assay: Effect on Cullin3 neddylation in human NCI-H1975 cells transfected with DCN1 siRNA3 by densitometric method; assay type: functional, cell-based; in short: as §2
PC-9 [13] = assay: Effect on NQO1 accumulation in human PC9 cells transfected with DCN1 siRNA3 by densitometric method; assay type: functional, cell-based; in short: as §2
A549 [14] = assay: Induction of apoptosis in human A549 cells assessed as viable cells at 2.5 uM after 48 hrs by Annexin V-FITC/propidium iodide staining based flow cytometry (reference value: 92.9%); assay type: functional; conditions: A549, 48 h, read-out: Activity
PC-9 [15] = assay: Induction of apoptosis in human PC9 cells assessed as necrotic cells at 10 uM after 48 hrs by Annexin V-FITC/propidium iodide staining based flow cytometry (reference value: 1.34%); assay type: functional; in short: as §3
NCI-H1975 [16] = assay: Induction of apoptosis in human NCI-NCI-H1975 cells assessed as necrotic cells at 2.5 uM after 48 hrs by Annexin V-FITC/propidium iodide staining based flow cytometry (reference value: 0.94%); assay type: functional
DCN1-like protein 1 [17] = target: T1, DCN1-like protein 1; assay: Binding affinity to N-terminal His6-tagged recombinant human DCN1 expressed in Escherichia coli BL21-AI assessed as reduction in DCN1-FAM-labelled N-terminal acetylated UBE2M (1 to 12 residues) protein-protein interaction after 30 mins by fluorescence polarization competitive binding assay
Target sequence in this assay (Q96GG9 whole entry): as the sequence (Q96GG9 whole entry, looked up) above

PC-9 [18] = assay: Induction of apoptosis in human PC9 cells assessed as necrotic cells at 2.5 uM after 48 hrs by Annexin V-FITC/propidium iodide staining based flow cytometry (reference value: 1.34%); assay type: functional; in short: as §3
NCI-H1975 [19] = assay: Induction of apoptosis in human NCI-NCI-H1975 cells after 48 hrs by Annexin V-FITC/propidium iodide staining based flow cytometry; assay type: functional, cell-based
DCN1-like protein 2 = DCN1-like protein 2 (Homo sapiens, UniProt Q6PH85); assay: Binding affinity to N-terminal GST tagged recombinant DCN2 (unknown origin) (62 to 259 residues) expressed in Escherichia coli BL21(DE3) assessed as reduction in DCN1-FAM-labelled N-terminal acetylated UBE2M (1 to 21 residues) protein-protein interaction after 30 mins by HTRF assay
In short: (§4)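 HTRF competition: 5nM GST-tagged DCN (1-5) and 5nM AcUBE2M1-21-biotin peptide, with streptavidin-XL665 and anti-GST cryptate, in 100mM phosphate buffer pH 6.5 with 0.02% Tween-20. Cocktail pre-incubated 30min at room temperature, compound added, then 30min more. Excitation 320nm, emission 615/665nm. Ki from three independent repeats, mean ± SD.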

DCN1-like protein 5 = target: T2, DCN1-like protein 5 (Homo sapiens, UniProt Q9BTE7); assay: Binding affinity to N-terminal GST tagged recombinant DCN5 (unknown origin) (47 to 237 residues) expressed in Escherichia coli BL21(DE3) assessed as reduction in DCN1/FAM-labelled N-terminal acetylated UBE2M (1 to 21 residues) protein-protein interaction after 30 mins by HTRF assay; in short: as §4
T2 sequence (Q9BTE7 whole entry): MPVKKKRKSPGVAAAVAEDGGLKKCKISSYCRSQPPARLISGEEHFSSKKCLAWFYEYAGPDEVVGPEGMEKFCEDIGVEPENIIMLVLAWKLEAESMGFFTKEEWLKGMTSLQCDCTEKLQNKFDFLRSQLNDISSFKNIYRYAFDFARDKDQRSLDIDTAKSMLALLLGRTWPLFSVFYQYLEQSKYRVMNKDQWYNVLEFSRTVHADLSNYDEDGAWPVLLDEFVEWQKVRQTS

PC-3 = assay: Antiproliferative activity against human PC3 after 72 hrs by MTT assay; assay type: functional, cell-based; conditions: PC-3, 72 h; in short: as §1

Chain of DCN1-like protein 2 (Q6PH85 whole entry, the tested form may be a part): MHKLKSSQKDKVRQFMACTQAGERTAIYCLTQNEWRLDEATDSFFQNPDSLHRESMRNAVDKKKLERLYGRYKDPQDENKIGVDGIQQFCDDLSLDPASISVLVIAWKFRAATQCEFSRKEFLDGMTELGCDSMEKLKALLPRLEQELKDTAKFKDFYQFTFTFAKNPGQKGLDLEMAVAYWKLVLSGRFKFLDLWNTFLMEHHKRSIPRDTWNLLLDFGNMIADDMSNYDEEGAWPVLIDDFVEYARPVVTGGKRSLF

- solubility [1]: Soluble
- ΔTm (DCN1-like protein 1 [8]): 7 °C
- IC50 (DCN1-like protein 1 [17]): 0.0269 µM
- Ki (DCN1-like protein 1 [17]): 0.0208 µM
- Ki (DCN1-like protein 2): 0.0662 µM
- Ki (DCN1-like protein 5): 2.14 µM
- IC50 (PC-3): 1.62 µM
Structure (SMILES): C#CCSc1nc(Sc2nccs2)c(C#N)c(-c2ccc(C)cc2)n1
- IC50 (KYSE-70 cell line): 4.3 µM
- Activity (A549 [2]): 10.3%
- Activity (NCI-H1975 [3]): 9.47%
- Activity (NCI-H1975 [4]): 4.92%
- Activity (PC-9 [5]): inactive
- Activity (TE-1): Active
- Activity (PC-9 [6]): 0.64%
- Activity (PC-9 [7]): Dose-dependent effect
- Activity (PC-9 [9]): 57.2%
- viability at 2.5 µM (NCI-H1975 [10]): 80%
- Activity (A549 [11]): 31.6%
- Activity (NCI-H1975 [12]): inactive
- Activity (PC-9 [13]): inactive
- viability at 2.5 µM (A549 [14]): 82.2%
- Activity (PC-9 [15]): 17.4%
- Activity (NCI-H1975 [16]): 1.35%
- Activity (PC-9 [18]): 19.9%
- Activity (NCI-H1975 [19]): Dose-dependent effect
